Experiments:
[1] = system: HuT78; test: Giant-cell formation between persistently HIV-1 infected HUT-78 cells and uninfected MOLT-4 cells; assay type: functional, cell-based
Outline: (§1)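 MOLT-4 cells were co-cultured with an equal number of HUT-78 cells persistently infected with HIV-1 IIIB or HIV-2 ROD, with varying compound concentrations. Syncytia were counted by flow cytofluorography after 24 h. EC50 is the concentration giving 50% protection against giant-cell formation.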

[2] = system: HuT78; test: Giant-cell formation between persistently HIV-2 infected HUT-78 cells and uninfected MOLT-4 cells; assay type: functional, cell-based; outline: as §1
[3] = In vitro anticoagulant activity determined by clotting test of activated partial thromboplastin time (APTT) on a pool of human plasma; assay type: functional
Outline: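 Activated partial thromboplastin time clotting test on pooled human plasma, run on an automatic coagulometer. Activities were calculated according to the European Pharmacopoeia.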

[4] = system: MT4; test: Effective concentration to achieve 50% protection of MT-4 cells against the cytopathic effect of HIV-1; assay type: functional, cell-based
[5] = system: MT4; test: Effective concentration to achieve 50% protection of MT-4 cells against the cytopathic effect of HIV-2; assay type: functional, cell-based
[6] = system: MT4; test: Selectivity index for CC50 (cytotoxic concentration based on the reduction of the viability of mock-infected MT-4 cells) to that of EC50 against HIV-1; assay type: functional
Outline: (§2)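 MT-4 cells at 3 × 10^5 cells/mL were infected with HIV-1 IIIB or HIV-2 ROD at 100 CCID50/mL, or mock-infected, alongside serial compound dilutions. Viability was read by MTT after 5 days at 37 °C. CC50 comes from mock-infected cells and EC50 from protection against cytopathicity. Index = CC50/EC50.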

[7] = system: MT4; test: Selectivity index for CC50 (cytotoxic concentration based on reduction of viability of mock-infected MT-4 cells) to that of EC50 against HIV-2; assay type: functional; outline: as §2
[8] = Homo sapiens, HuT78, read-out: EC50
[9] = Homo sapiens, MT4, read-out: EC50

SMILES | EC50 [1, 8] | EC50 [2, 8] | APTT [3] | EC50 [4, 9] | EC50 [5, 9] | Selectivity index [6] | Selectivity index [7] | EC50 ([1]; hut78) | EC50 ([4]; mt4) | EC50 ([5]; mt4) | EC50 ([2]; hut78)
CCCCOC(=O)/C=C(\CO)OC1OC(COS(=O)(=O)[O-])C(OC2OC(C(=O)OCCCC)C(OC3OC(COS(=O)(=O)[O-])C(OC4OC(C(=O)OCCCC)C(OC5OC(COS(=O)(=O)[O-])C(O)C(O)C5NC(C)=O)C(O)C4OS(=O)(=O)[O-])C(O)C3NC(C)=O)C(O)C2OS(=O)(=O)[O-])C(O)C1NC(C)=O.[Na+].[Na+].[Na+].[Na+].[Na+] (stereo unspecified) | 100 µg/mL | 20 µg/mL | 1.2 IU mg-1 | 6.5 µg/mL | 2.5 µg/mL | >77 | >200 |  |  |  | 
CC(=O)NC1C(OC2C(C(=O)[O-])OC(OC3C(COS(=O)(=O)[O-])OC(OC4C(C(=O)[O-])OC(OC5C(COS(=O)(=O)[O-])OC(O/C(=C/C(=O)[O-])CO)C(NC(C)=O)C5O)C(OS(=O)(=O)[O-])C4O)C(NC(C)=O)C3O)C(OS(=O)(=O)[O-])C2O)OC(COS(=O)(=O)[O-])C(O)C1O.[Na+].[Na+].[Na+].[Na+].[Na+].[Na+].[Na+].[Na+] (stereo unspecified) | 500 µg/mL | 60 µg/mL | 2.4 IU mg-1 | 4.1 µg/mL | 2.7 µg/mL | >122 | >185 |  |  |  | 
C/C=C\COC(=O)/C=C(\CO)OC1OC(COS(=O)(=O)[O-])C(OC2OC(C(=O)OC/C=C/C)C(OC3OC(COS(=O)(=O)[O-])C(OC4OC(C(=O)OC/C=C/C)C(OC5OC(COS(=O)(=O)[O-])C(O)C(O)C5NS(=O)(=O)[O-])C(O)C4OS(=O)(=O)[O-])C(O)C3NS(=O)(=O)[O-])C(O)C2OS(=O)(=O)[O-])C(O)C1NS(=O)(=O)[O-].[Na+].[Na+].[Na+].[Na+].[Na+].[Na+].[Na+].[Na+] (stereo unspecified) | 10 µg/mL | 1 µg/mL | 3 IU mg-1 | 0.1 µg/mL | 1.3 µg/mL | >5000 | >384 |  |  |  | 
C=CCOC(=O)/C=C(\CO)OC1OC(COS(=O)(=O)[O-])C(OC2OC(C(=O)OCC=C)C(OC3OC(COS(=O)(=O)[O-])C(OC4OC(C(=O)OCC=C)C(OC5OC(COS(=O)(=O)[O-])C(O)C(O)C5NS(=O)(=O)[O-])C(O)C4OS(=O)(=O)[O-])C(O)C3NS(=O)(=O)[O-])C(O)C2OS(=O)(=O)[O-])C(O)C1NS(=O)(=O)[O-].[Na+].[Na+].[Na+].[Na+].[Na+].[Na+].[Na+].[Na+] (stereo unspecified) | 100 µg/mL | 3 µg/mL | 2 IU mg-1 | 0.2 µg/mL | 1 µg/mL | >2500 | >500 |  |  |  | 
C=CCCOC(=O)/C=C(\CO)OC1OC(COS(=O)(=O)[O-])C(OC2OC(C(=O)OCCC=C)C(OC3OC(COS(=O)(=O)[O-])C(OC4OC(C(=O)OCCC=C)C(OC5OC(COS(=O)(=O)[O-])C(O)C(O)C5NS(=O)(=O)[O-])C(O)C4OS(=O)(=O)[O-])C(O)C3NS(=O)(=O)[O-])C(O)C2OS(=O)(=O)[O-])C(O)C1NS(=O)(=O)[O-].[Na+].[Na+].[Na+].[Na+].[Na+].[Na+].[Na+].[Na+] (stereo unspecified) | 90 µg/mL | 2 µg/mL | 3 IU mg-1 | 0.6 µg/mL | 2.4 µg/mL | >833 | >208 |  |  |  | 
O=C(/C=C(\CO)OC1OC(COS(=O)(=O)[O-])C(OC2OC(C(=O)OCc3ccccc3)C(OC3OC(COS(=O)(=O)[O-])C(OC4OC(C(=O)OCc5ccccc5)C(OC5OC(COS(=O)(=O)[O-])C(O)C(O)C5NS(=O)(=O)[O-])C(O)C4OS(=O)(=O)[O-])C(O)C3NS(=O)(=O)[O-])C(O)C2OS(=O)(=O)[O-])C(O)C1NS(=O)(=O)[O-])OCc1ccccc1.[Na+].[Na+].[Na+].[Na+].[Na+].[Na+].[Na+].[Na+] (stereo unspecified) | 1 µg/mL | 2 µg/mL | 4 IU mg-1 | 0.33 µg/mL | 0.4 µg/mL | >1515 | >1250 |  |  |  | 
CCCCOC(=O)/C=C(\COC(=O)CCC)OC1OC(COS(=O)(=O)[O-])C(OC2OC(C(=O)OCCCC)C(OC3OC(COS(=O)(=O)[O-])C(OC4OC(C(=O)OCCCC)C(OC5OC(COS(=O)(=O)[O-])C(O)C(OC(=O)CCC)C5NS(=O)(=O)[O-])C(OC(=O)CCC)C4OS(=O)(=O)[O-])C(OC(=O)CCC)C3NS(=O)(=O)[O-])C(OC(=O)CCC)C2OS(=O)(=O)[O-])C(OC(=O)CCC)C1NS(=O)(=O)[O-].[Na+].[Na+].[Na+].[Na+].[Na+].[Na+].[Na+].[Na+] (stereo unspecified) | 4 µg/mL | 4 µg/mL | 5 IU mg-1 | 0.28 µg/mL | 0.27 µg/mL | >1785 | >1850 |  |  |  | 
COc1ccc(COC(=O)/C=C(\CO)OC2OC(COS(=O)(=O)[O-])C(OC3OC(C(=O)OCc4ccc(OC)cc4)C(OC4OC(COS(=O)(=O)[O-])C(OC5OC(C(=O)OCc6ccc(OC)cc6)C(OC6OC(COS(=O)(=O)[O-])C(O)C(O)C6NS(=O)(=O)[O-])C(O)C5OS(=O)(=O)[O-])C(O)C4NS(=O)(=O)[O-])C(O)C3OS(=O)(=O)[O-])C(O)C2NS(=O)(=O)[O-])cc1.[Na+].[Na+].[Na+].[Na+].[Na+].[Na+].[Na+].[Na+] (stereo unspecified) | > 100 µg/mL | > 100 µg/mL | 4 IU mg-1 | 0.1 µg/mL | 4.3 µg/mL | >5000 | >119 |  |  |  | 
O=C([O-])/C=C(\CO)OC1OC(COS(=O)(=O)[O-])C(OC2OC(C(=O)[O-])C(OC3OC(COS(=O)(=O)[O-])C(OC4OC(C(=O)[O-])C(OC5OC(COS(=O)(=O)[O-])C(O)C(O)C5NS(=O)(=O)[O-])C(O)C4OS(=O)(=O)[O-])C(O)C3NS(=O)(=O)[O-])C(O)C2OS(=O)(=O)[O-])C(O)C1NS(=O)(=O)[O-].[Na+].[Na+].[Na+].[Na+].[Na+].[Na+].[Na+].[Na+].[Na+].[Na+].[Na+] (stereo in doubt; 3a) |  | > 200 µg/mL | 5 IU mg-1 |  |  | >961 | 318 | > 200 µg/mL | 0.52 µg/mL | 77 µg/mL | 
CCCCCC(=O)OC/C(=C\C(=O)[O-])OC1OC(COS(=O)(=O)[O-])C(OC2OC(C(=O)[O-])C(OC3OC(COS(=O)(=O)[O-])C(OC4OC(C(=O)[O-])C(OC5OC(CS(=O)(=O)[O-])C(O)C(OC(=O)CCCCC)C5NS(=O)(=O)[O-])C(OC(=O)CCCCC)C4OS(=O)(=O)[O-])C(OC(=O)CCCCC)C3NS(=O)(=O)[O-])C(OC(=O)CCCCC)C2OS(=O)(=O)[O-])C(OC(=O)CCCCC)C1NS(=O)(=O)[O-].[Na+].[Na+].[Na+].[Na+].[Na+].[Na+].[Na+].[Na+].[Na+].[Na+].[Na+] (stereo in doubt; 3f) |  |  | 4 IU mg-1 |  |  | >2500 | >500 | 7 µg/mL | 0.2 µg/mL | 1 µg/mL | 100 µg/mL
CCCCCC(=O)OC/C(=C\C(=O)[O-])OC1OC(COS(=O)(=O)[O-])C(OC2OC(C(=O)[O-])C(OC3OC(COS(=O)(=O)[O-])C(OC4OC(C(=O)[O-])C(OC5OC(CS(=O)(=O)[O-])C(O)C(OC(=O)CCCCC)C5NS(=O)(=O)[O-])C(OC(=O)CCCCC)C4OS(=O)(=O)[O-])C(OC(=O)CCCCC)C3NS(=O)(=O)[O-])C(OC(=O)CCCCC)C2OS(=O)(=O)[O-])C(OC(=O)CCCCC)C1NS(=O)(=O)[O-].[Na+].[Na+].[Na+].[Na+].[Na+].[Na+].[Na+].[Na+].[Na+].[Na+].[Na+] (stereo in doubt; 3h) |  |  | 6 IU mg-1 |  |  | >5000 | >1250 | 3 µg/mL | 0.1 µg/mL | 0.4 µg/mL | 50 µg/mL
CCCCCCCCOC(=O)/C=C(\CO)OC1OC(COS(=O)(=O)[O-])C(OC2OC(C(=O)OCCCCCCCC)C(OC3OC(COS(=O)(=O)[O-])C(OC4OC(C(=O)OCCCCCCCC)C(OC5OC(COS(=O)(=O)[O-])C(O)C(O)C5NS(=O)(=O)[O-])C(O)C4OS(=O)(=O)[O-])C(O)C3NS(=O)(=O)[O-])C(O)C2OS(=O)(=O)[O-])C(O)C1NS(=O)(=O)[O-].[Na+].[Na+].[Na+].[Na+].[Na+].[Na+].[Na+].[Na+] (stereo in doubt; 7f) | 4 µg/mL | 18 µg/mL | 3 IU mg-1 | 0.7 µg/mL |  | >714 | >454 |  |  | 1.1 µg/mL | 
CCCCCCCCOC(=O)/C=C(\CO)OC1OC(COS(=O)(=O)[O-])C(OC2OC(C(=O)OCCCCCCCC)C(OC3OC(COS(=O)(=O)[O-])C(OC4OC(C(=O)OCCCCCCCC)C(OC5OC(COS(=O)(=O)[O-])C(O)C(O)C5NS(=O)(=O)[O-])C(O)C4OS(=O)(=O)[O-])C(O)C3NS(=O)(=O)[O-])C(O)C2OS(=O)(=O)[O-])C(O)C1NS(=O)(=O)[O-].[Na+].[Na+].[Na+].[Na+].[Na+].[Na+].[Na+].[Na+] (stereo in doubt; 7g) |  |  | 6 IU mg-1 |  |  | >833 | >1000 | 4 µg/mL | 0.59 µg/mL | 0.5 µg/mL | 20 µg/mL

Reference: ChEMBL document CHEMBL1126896, “Preparation and anti-HIV activity of O-acylated heparin and dermatan sulfate derivatives with low anticoagulant effect” (J Med Chem, 1993)
